Measured values: ChEMBL document CHEMBL3244078, “Synthesis and antihypertensive activity of novel 3-hydrazino-5-phenyl-1,2,4-triazines” (J Med Chem, 1979)
Activity calls are given as the source filed them. The calls are words filed in the database; no cut-off is given here.

Legend:
Rattus norvegicus [1] = test: Antihypertensive activity in spontaneously hypertensive rat assessed as drop in mean systolic blood pressure at 100 mg/kg, po after 4 hrs by tail cuff method relative to vehicle-treated control; assay type: functional, Artery
Rattus norvegicus [2] = test: Antihypertensive activity in spontaneously hypertensive rat assessed as drop in mean systolic blood pressure at 30 mg/kg, po followed by second dosing at 24 hrs measured after 48 hrs by tail cuff method relative to vehicle-treated control; assay type: functional, Artery
Method in brief: (§1)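 Dose-response run of the primary SHR protocol: rats aged 12–16 weeks, systolic BP of 170 mmHg or greater, five per dose. Oral doses of 100, 30, 10 and 3 mg/kg in 0.25% methylcellulose, redosed immediately after the 24-h reading. Tail-cuff systolic BP read predose and at 4, 24, 28 and 48 h. Mean drop from predose; Student's t test, p < 0.05.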

Rattus norvegicus [3] = test: Antihypertensive activity in spontaneously hypertensive rat assessed as drop in mean systolic blood pressure at 30 mg/kg, po after 4 hrs by tail cuff method relative to vehicle-treated control; assay type: functional, Artery; method in brief: as §1
Rattus norvegicus [4] = test: Antihypertensive activity in spontaneously hypertensive rat assessed as drop in mean systolic blood pressure at 30 mg/kg, po after 24 hrs by tail cuff method relative to vehicle-treated control; assay type: functional, Artery; method in brief: as §1
Rattus norvegicus [5] = test: Antihypertensive activity in spontaneously hypertensive rat assessed as mean heart rate at 100 mg/kg, po after 4 hrs by tail cuff method relative to vehicle-treated control; assay type: functional
Method in brief: (§2)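 Heart rate by biotachometer in the SHR dose-response protocol: five rats per dose, oral doses of 100, 30, 10 and 3 mg/kg in 0.25% methylcellulose, second dose right after the 24-h reading. Mean heart rate recorded predose and at 4, 24, 28 and 48 h.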

Rattus norvegicus [6] = test: Antihypertensive activity in spontaneously hypertensive rat assessed as mean heart rate at 3 mg/kg, po followed by second dosing at 24 hrs measured after 28 hrs by tail cuff method relative to vehicle-treated control; assay type: functional; method in brief: as §2
Rattus norvegicus [7] = test: Antihypertensive activity in spontaneously hypertensive rat assessed as mean heart rate at 3 mg/kg, po followed by second dosing at 24 hrs measured after 48 hrs by tail cuff method relative to vehicle-treated control; assay type: functional; method in brief: as §2
Rattus norvegicus [8] = test: Antihypertensive activity in spontaneously hypertensive rat assessed as drop in mean systolic blood pressure at 10 mg/kg, po followed by second dosing at 24 hrs measured after 48 hrs by tail cuff method relative to vehicle-treated control; assay type: functional; method in brief: as §1
Rattus norvegicus [9] = test: Antihypertensive activity in spontaneously hypertensive rat assessed as mean heart rate at 3 mg/kg, po after 24 hrs by tail cuff method relative to vehicle-treated control; assay type: functional; method in brief: as §2
Rattus norvegicus [10] = test: Antihypertensive activity in spontaneously hypertensive rat assessed as drop in mean systolic blood pressure at 100 mg/kg, po followed by second dosing at 24 hrs measured after 48 hrs by tail cuff method relative to vehicle-treated control; assay type: functional, Artery
Rattus norvegicus [11] = test: Antihypertensive activity in spontaneously hypertensive rat assessed as mean heart rate at 10 mg/kg, po followed by second dosing at 24 hrs measured after 48 hrs by tail cuff method relative to vehicle-treated control; assay type: functional; method in brief: as §2
Rattus norvegicus [12] = test: Antihypertensive activity in spontaneously hypertensive rat assessed as mean heart rate at 100 mg/kg, po after 24 hrs by tail cuff method relative to vehicle-treated control; assay type: functional; method in brief: as §2
Rattus norvegicus [13] = test: Antihypertensive activity in spontaneously hypertensive rat assessed as mean heart rate at 30 mg/kg, po followed by second dosing at 24 hrs measured after 48 hrs by tail cuff method relative to vehicle-treated control; assay type: functional; method in brief: as §2
Rattus norvegicus [14] = test: Antihypertensive activity in spontaneously hypertensive rat assessed as drop in mean systolic blood pressure at 100 mg/kg, po followed by second dosing at 24 hrs measured after 28 hrs by tail cuff method relative to vehicle-treated control; assay type: functional, Artery
Rattus norvegicus [15] = test: Antihypertensive activity in spontaneously hypertensive rat assessed as drop in mean systolic blood pressure at 10 mg/kg, po followed by second dosing at 24 hrs measured after 28 hrs by tail cuff method relative to vehicle-treated control; assay type: functional; method in brief: as §1
Rattus norvegicus [16] = test: Antihypertensive activity in spontaneously hypertensive rat assessed as mean heart rate at 100 mg/kg, po followed by second dosing at 24 hrs measured after 48 hrs by tail cuff method relative to vehicle-treated control; assay type: functional; method in brief: as §2
Rattus norvegicus [17] = test: Antihypertensive activity in spontaneously hypertensive rat assessed as mean heart rate at 3 mg/kg, po after 4 hrs by tail cuff method relative to vehicle-treated control; assay type: functional; method in brief: as §2
Rattus norvegicus [18] = test: Antihypertensive activity in spontaneously hypertensive rat assessed as mean heart rate at 10 mg/kg, po after 24 hrs by tail cuff method relative to vehicle-treated control; assay type: functional; method in brief: as §2
Rattus norvegicus [19] = test: Antihypertensive activity in spontaneously hypertensive rat assessed as mean heart rate at 100 mg/kg, po followed by second dosing at 24 hrs measured after 28 hrs by tail cuff method relative to vehicle-treated control; assay type: functional; method in brief: as §2
Rattus norvegicus [20] = test: Antihypertensive activity in spontaneously hypertensive rat assessed as mean heart rate at 30 mg/kg, po followed by second dosing at 24 hrs measured after 28 hrs by tail cuff method relative to vehicle-treated control; assay type: functional; method in brief: as §2
Rattus norvegicus [21] = test: Antihypertensive activity in spontaneously hypertensive rat assessed as mean heart rate at 10 mg/kg, po after 4 hrs by tail cuff method relative to vehicle-treated control; assay type: functional; method in brief: as §2
Rattus norvegicus [22] = test: Antihypertensive activity in spontaneously hypertensive rat assessed as drop in mean systolic blood pressure at 30 mg/kg, po followed by second dosing at 24 hrs measured after 28 hrs by tail cuff method relative to vehicle-treated control; assay type: functional, Artery; method in brief: as §1
Rattus norvegicus [23] = test: Antihypertensive activity in spontaneously hypertensive rat assessed as drop in mean systolic blood pressure at 100 mg/kg, po after 24 hrs by tail cuff method relative to vehicle-treated control; assay type: functional, Artery
Rattus norvegicus [24] = test: Antihypertensive activity in spontaneously hypertensive rat assessed as mean heart rate at 10 mg/kg, po followed by second dosing at 24 hrs measured after 28 hrs by tail cuff method relative to vehicle-treated control; assay type: functional; method in brief: as §2
[25] = Toxicity in ip dosed CF-1 mouse after 48 hrs; settings: in vivo
Rattus norvegicus [26] = test: Antihypertensive activity in spontaneously hypertensive rat assessed as mean heart rate at 30 mg/kg, po after 4 hrs by tail cuff method relative to vehicle-treated control; assay type: functional; method in brief: as §2
Rattus norvegicus [27] = test: Antihypertensive activity in spontaneously hypertensive rat assessed as mean heart rate at 30 mg/kg, po after 24 hrs by tail cuff method relative to vehicle-treated control; assay type: functional; method in brief: as §2
Rattus norvegicus [28] = test: Antihypertensive activity in spontaneously hypertensive rat assessed as drop in mean systolic blood pressure at 10 mg/kg, po after 4 hrs by tail cuff method relative to vehicle-treated control; assay type: functional; method in brief: as §1
Rattus norvegicus [29] = test: Antihypertensive activity in spontaneously hypertensive rat assessed as drop in mean systolic blood pressure at 10 mg/kg, po after 24 hrs by tail cuff method relative to vehicle-treated control; assay type: functional; method in brief: as §1
Rattus norvegicus [30] = test: Antihypertensive activity in spontaneously hypertensive rat assessed as drop in mean systolic blood pressure at 50 mg/kg, po followed by second dosing at 24 hrs measured after 28 hrs by tail cuff method relative to vehicle-treated control; assay type: functional, Artery
Method in brief: (§3)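 Spontaneously hypertensive rats aged 12–16 weeks with systolic BP of 170 mmHg or greater, in groups of five. Dosed po as a solution or suspension in 0.25% methylcellulose at 5 mL/kg, with a second dose right after the 24-h reading. Tail-cuff systolic BP (capacitance transducer) was read predose as control, then at 4, 24, 28 and 48 h. Mean drop from predose; Student's t test, p < 0.05.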

Rattus norvegicus [31] = test: Antihypertensive activity in spontaneously hypertensive rat assessed as drop in mean systolic blood pressure at 50 mg/kg, po after 24 hrs by tail cuff method relative to vehicle-treated control; assay type: functional, Artery; method in brief: as §3
Rattus norvegicus [32] = test: Antihypertensive activity in spontaneously hypertensive rat assessed as drop in mean systolic blood pressure at 50 mg/kg, po followed by second dosing at 24 hrs measured after 48 hrs by tail cuff method relative to vehicle-treated control; assay type: functional, Artery; method in brief: as §3
Rattus norvegicus [33] = test: Antihypertensive activity in spontaneously hypertensive rat assessed as drop in mean systolic blood pressure at 50 mg/kg, po after 4 hrs by tail cuff method relative to vehicle-treated control; assay type: functional, Artery; method in brief: as §3

Row | Structure (SMILES) | Activity (Rattus norvegicus [1]) [mmHg] | Activity (Rattus norvegicus [2]) [mmHg] | Activity (Rattus norvegicus [3]) [mmHg] | Activity (Rattus norvegicus [4]) [mmHg] | Activity (Rattus norvegicus [5]) [bpm] | Activity (Rattus norvegicus [6]) [bpm] | Activity (Rattus norvegicus [7]) [bpm] | Activity (Rattus norvegicus [9]) [bpm] | Activity (Rattus norvegicus [10]) [mmHg] | Activity (Rattus norvegicus [11]) [bpm] | Activity (Rattus norvegicus [13]) [bpm] | Activity (Rattus norvegicus [17]) [bpm] | Activity (Rattus norvegicus [18]) [bpm] | Activity (Rattus norvegicus [20]) [bpm] | Activity (Rattus norvegicus [21]) [bpm] | Activity (Rattus norvegicus [22]) [mmHg] | Activity (Rattus norvegicus [24]) [bpm] | LD50 at 48 h [25] [mg/kg] | Activity (Rattus norvegicus [26]) [bpm] | Activity (Rattus norvegicus [27]) [bpm] | further results
1 | CC(=O)NNc1nncc(-c2cccc(Cl)c2)n1 | 20 | 19 | 16 | 14 | 478 | 436 | 442 | 430 | 55 | 448 | 462 | 422 | 460 | 460 | 458 | 19 | 448 | > 300 | 400 | 438 | Activity (Rattus norvegicus [8]; Artery): inactive; Activity (Rattus norvegicus [12]): 482 bpm; Activity (Rattus norvegicus [14]): 50 mmHg; Activity (Rattus norvegicus [15]; Artery): inactive; Activity (Rattus norvegicus [16]): 490 bpm; Activity (Rattus norvegicus [19]): 482 bpm; Activity (Rattus norvegicus [23]): 23 mmHg; Activity (Rattus norvegicus [28]; Artery): inactive; Activity (Rattus norvegicus [29]; Artery): inactive
2 | NNc1nncc(-c2ccccc2)n1 |  |  |  |  |  |  |  |  |  |  |  |  |  |  |  |  |  | 56 |  |  | Activity (Rattus norvegicus [30]): 58 mmHg; Activity (Rattus norvegicus [31]): 43 mmHg; Activity (Rattus norvegicus [32]): 60 mmHg; Activity (Rattus norvegicus [33]): 30 mmHg
3 | O=C(NNc1nncc(-c2ccc(Cl)c(Cl)c2)n1)C(F)(F)F | 30 | 16 | 18 | 18 | 472 | 428 | 424 | 424 | 25 | 400 | 426 | 430 | 438 | 435 | 412 | 18 | 448 | > 300 | 444 | 438 | Activity (Rattus norvegicus [8]): 15 mmHg; Activity (Rattus norvegicus [12]): 462 bpm; Activity (Rattus norvegicus [14]): 35 mmHg; Activity (Rattus norvegicus [15]): 17 mmHg; Activity (Rattus norvegicus [16]): 438 bpm; Activity (Rattus norvegicus [19]): 438 bpm; Activity (Rattus norvegicus [23]): 29 mmHg; Activity (Rattus norvegicus [28]): 16 mmHg; Activity (Rattus norvegicus [29]): 12 mmHg
4 | Cl.O.O=C(NNc1nncc(-c2ccccc2)n1)C12CC3CC(CC(C3)C1)C2 | 42 | 11 | 20 | 12 | 446 | 418 | 426 | 420 | 35 | 422 | 392 | 445 | 446 | 380 | 468 | 18 | 428 | > 300 | 410 | 412 | Activity (Rattus norvegicus [8]; Artery): inactive; Activity (Rattus norvegicus [12]): 428 bpm; Activity (Rattus norvegicus [14]): 46 mmHg; Activity (Rattus norvegicus [15]; Artery): inactive; Activity (Rattus norvegicus [16]): 458 bpm; Activity (Rattus norvegicus [19]): 442 bpm; Activity (Rattus norvegicus [23]): 70 mmHg; Activity (Rattus norvegicus [28]; Artery): inactive; Activity (Rattus norvegicus [29]; Artery): inactive
5 | NNc1nncc2ccccc12 [HYDRALAZINE] |  | 14 | 88 | 60 |  | 444 | 432 | 392 |  | 448 | 448 | 448 | 468 | 496 | 504 | 47 | 428 | 100 | 492 | 480 | Activity (Rattus norvegicus [8]): 10 mmHg; Activity (Rattus norvegicus [15]): 10 mmHg; Activity (Rattus norvegicus [28]): 60 mmHg; Activity (Rattus norvegicus [29]): 38 mmHg
6 | Br.NCC(=O)NNc1nncc(-c2ccccc2)n1.O |  |  |  |  |  |  |  |  |  |  |  |  |  |  |  |  |  | 75 |  |  | Activity (Rattus norvegicus [30]): 105 mmHg; Activity (Rattus norvegicus [31]): 35 mmHg; Activity (Rattus norvegicus [32]): 91 mmHg; Activity (Rattus norvegicus [33]): 41 mmHg
